From ChEMBL document CHEMBL1148577, “Discovery of benzylidenebenzofuran-3(2H)-one (aurones) as inhibitors of tyrosinase derived from human melanocytes” (J Med Chem, 2006)

Tests used:
[1] = target: T1, Tyrosinase (Homo sapiens) (UniProt P14679); test: Inhibition of tyrosinase in human melanocytes at 0.1 mM; format: cell-based
T1 sequence (whole entry): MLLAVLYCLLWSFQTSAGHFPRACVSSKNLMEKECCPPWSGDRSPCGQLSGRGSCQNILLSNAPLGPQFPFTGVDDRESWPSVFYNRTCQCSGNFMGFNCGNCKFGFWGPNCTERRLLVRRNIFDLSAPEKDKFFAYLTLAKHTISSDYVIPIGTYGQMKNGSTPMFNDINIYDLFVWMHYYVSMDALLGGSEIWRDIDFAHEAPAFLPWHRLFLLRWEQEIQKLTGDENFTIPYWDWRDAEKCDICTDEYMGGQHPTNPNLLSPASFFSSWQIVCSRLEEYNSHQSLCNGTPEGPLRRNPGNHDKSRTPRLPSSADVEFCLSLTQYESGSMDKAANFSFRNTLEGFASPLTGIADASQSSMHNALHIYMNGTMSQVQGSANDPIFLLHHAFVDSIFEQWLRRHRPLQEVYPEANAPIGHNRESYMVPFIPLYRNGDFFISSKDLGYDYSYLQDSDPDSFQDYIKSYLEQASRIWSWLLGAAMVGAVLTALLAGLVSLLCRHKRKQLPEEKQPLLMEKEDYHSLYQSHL

[2] = system: Rattus norvegicus; test: Oral toxicity in rats administered at 5 g/kg, po; format: organism-based; details: in vivo, 5000 mg/kg
Procedure, shortened: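 Acute oral toxicity following OECD 423 acute toxic class method in six female rats. Single dose of 5 g/kg test preparation (10% in xanthane gel). Six female controls received distilled water 2000 mg/kg. Daily observation for 14 days for mortality and signs of toxicity. GHS classification.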

[3] = target: T1, Tyrosinase (Homo sapiens); test: Inhibition of tyrosinase in human white skin melanocytes at 0.01 mM; format: cell-based
[4] = target: T1, Tyrosinase (Homo sapiens); test: Inhibition of tyrosinase in human black skin melanocytes at 0.01 mM; format: cell-based
[5] = target: T1, Tyrosinase (Homo sapiens); test: Inhibition of tyrosinase in human black skin melanocytes at 0.1 mM; format: cell-based
[6] = target: T1, Tyrosinase (Homo sapiens); test: Inhibition of tyrosinase in human white skin melanocytes at 0.1 mM; format: cell-based
[7] = target: T1, Tyrosinase (Homo sapiens); test: Inhibition of tyrosinase in human dark skin melanocytes at 0.01 mM; format: cell-based
[8] = target: T2, Tyrosinase (Homo sapiens, UniProt P14679); test: Inhibitory activity against tyrosinase in human melanocytes; format: cell-based
T2 sequence (P14679 whole entry): T1 sequence (whole entry)

[9] = target: T1, Tyrosinase (Homo sapiens); test: Inhibition of tyrosinase in human dark skin melanocytes at 0.1 mM; format: cell-based

Compound: CCCc1ccc(/C=C2\Oc3cc(O)cc(O)c3C2=O)cc1
- inhibition [1]: 5%

Compound: O=C1/C(=C/c2ccccc2)Oc2cc(O)ccc21
- inhibition [1]: 0%

Compound: O=C1/C(=C/c2ccccc2O)Oc2cc(O)cc(O)c21
- inhibition [1]: 4%

Compound: O=C1/C(=C/c2ccc(O)cc2)Oc2cc(O)cc(O)c21
- Activity [2]: Non-toxic
- inhibition [3]: 38%
- inhibition [4]: 39%
- inhibition [5]: 66%
- inhibition [1]: 75%
- inhibition [6]: 75%
- inhibition [7]: 32%
- IC50 [8]: 38 µM
- inhibition [9]: 67%

Compound: CCOc1ccc(/C=C2\Oc3cc(O)cc(O)c3C2=O)cc1
- inhibition [1]: 5%

Compound: CC(C)(C)c1ccc(/C=C2\Oc3cc(O)cc(O)c3C2=O)cc1
- inhibition [1]: 0%

Compound: CCc1ccccc1/C=C1\Oc2cc(O)cc(O)c2C1=O
- inhibition [1]: 0%

Compound: COc1cc(/C=C2\Oc3cc(O)cc(O)c3C2=O)ccc1O
- inhibition [1]: 4%

Compound: COc1ccc(/C=C2\Oc3cc(O)cc(O)c3C2=O)cc1
- inhibition [1]: 11%

Compound: O=C1/C(=C/c2ccc(O)cc2)Oc2ccccc21
- inhibition [1]: 39%

Compound: CCc1ccc(/C=C2\Oc3cc(O)ccc3C2=O)cc1
- inhibition [1]: 0%

Compound: O=C1/C(=C/c2ccccc2)Oc2cc(O)cc(O)c21
- inhibition [1]: 3%
